# From ChEMBL document CHEMBL4725448, “Substituted Azabicyclo[2.2.1]heptanes as Selective Orexin-1 Antagonists: Discovery of JNJ-54717793” (ACS Med Chem Lett, 2020)
# Legend:
# [1] = Dissociation constant, pKa of the compound; format: physicochemical
# [2] = Lipophilicity, logD of the compound at pH 7.4; format: physicochemical; details: buffer
# [3] = Stability in human liver microsomes assessed as extraction ratio; format: ADME, Microsome; details: read-out: ERH
# How it was run: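 Metabolic stability in human or rat liver microsomes, expressed as extraction ratios.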
# [4] = target: T1, Orexin/Hypocretin receptor type 1 (Homo sapiens, UniProt O43613); experiment: Binding affinity to human […]
# T1 sequence (O43613 whole entry): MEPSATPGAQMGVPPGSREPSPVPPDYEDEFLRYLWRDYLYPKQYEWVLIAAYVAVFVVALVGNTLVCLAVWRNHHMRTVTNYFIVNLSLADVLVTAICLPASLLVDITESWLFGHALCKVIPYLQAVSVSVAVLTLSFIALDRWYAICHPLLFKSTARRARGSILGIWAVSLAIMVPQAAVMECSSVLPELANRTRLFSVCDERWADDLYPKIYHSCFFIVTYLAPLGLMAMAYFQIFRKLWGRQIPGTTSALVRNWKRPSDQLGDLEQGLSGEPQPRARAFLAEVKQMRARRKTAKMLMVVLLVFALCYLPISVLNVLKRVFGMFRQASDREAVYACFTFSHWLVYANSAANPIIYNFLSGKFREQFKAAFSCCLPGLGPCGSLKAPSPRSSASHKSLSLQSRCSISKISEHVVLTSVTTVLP
# Orexin receptor type 2 = target: T2, Orexin receptor type 2 (Homo sapiens, UniProt O43614); experiment: Binding affinity to human OX2R
# T2 sequence (O43614 whole entry): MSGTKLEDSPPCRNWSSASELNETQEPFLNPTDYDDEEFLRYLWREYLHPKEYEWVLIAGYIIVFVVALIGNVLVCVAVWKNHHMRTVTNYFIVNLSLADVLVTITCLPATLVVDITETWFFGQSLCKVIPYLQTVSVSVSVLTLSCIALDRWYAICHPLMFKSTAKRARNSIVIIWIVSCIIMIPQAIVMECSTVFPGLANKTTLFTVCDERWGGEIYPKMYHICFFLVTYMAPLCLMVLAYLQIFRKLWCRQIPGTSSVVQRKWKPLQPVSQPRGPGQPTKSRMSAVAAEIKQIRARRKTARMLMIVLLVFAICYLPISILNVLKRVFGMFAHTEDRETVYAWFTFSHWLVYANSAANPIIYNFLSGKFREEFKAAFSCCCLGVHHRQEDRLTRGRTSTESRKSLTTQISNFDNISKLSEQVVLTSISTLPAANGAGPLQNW
# [5] = Protein binding in human plasma assessed as free fraction; format: ADME, cell-free
# [6] = Protein binding in rat brain assessed as free fraction; format: ADME, tissue-based
# [7] = Cmax in rat assessed as NOAEL at 250 mg/kg, po administered as repeated dose for 5 days; format: ADME, organism-based; set-up: route oral, dose 250 mg/kg, time 5 day; details: in vivo
# [8] = Oral bioavailability in dog at […]; format: ADME, organism-based, Canis lupus familiaris; details: in vivo, dose 2.5 mg/kg
# [9] = Clearance in mouse at 1 mg/kg, iv and 5 mg/kg, po; format: ADME, organism-based; details: in vivo
# [10] = Clearance in dog at 0.5 mg/kg, iv and […], po; format: ADME, organism-based, Canis lupus familiaris; details: in vivo, dose 2.5 mg/kg
# [11] = Cmax in rat at 1 mg/kg, iv and 5 mg/kg, po; format: ADME, organism-based; set-up: dose 5 mg/kg; details: in vivo
# [12] = Cmax in dog at 0.5 mg/kg, iv and […], po; format: ADME, organism-based, Canis lupus familiaris; set-up: dose 2.5 mg/kg; details: in vivo
# [13] = Cmax in dog assessed as NOAEL at 25 mg/kg, po administered for 6 days; format: ADME, organism-based, Canis lupus familiaris; set-up: route oral, dose 25 mg/kg, time 6 day; details: in vivo
# How it was run: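 Six-day dog toxicology study with oral dosing; NOAEL-level Cmax; exposures compared between sexes and between day 0 and day 5.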
# [14] = Drug concentration in Sprague-Dawley rat plasma at 10 mg/kg, po after 0.5 hrs by LC-MS/MS analysis; format: ADME, organism-based
# How it was run: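 Brain and plasma levels (ng/mL) sampled 0.5 h after oral dosing at 10 or 30 mg/kg, alongside the ex vivo tenia tecta occupancy study.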
# [15] = Cmax in human at 50 mg/day; format: ADME; set-up: dose 50 mg
# [16] = AUC in human at 50 mg/day; format: ADME; set-up: dose 50 mg
# [17] = […] clearance in mouse at 1 mg/kg, iv and 5 mg/kg, po; format: ADME, organism-based; details: in vivo
# [18] = […] clearance in rat at 1 mg/kg, iv and 5 mg/kg, po; format: ADME, organism-based; details: in vivo
# [19] = […] clearance in dog at 0.5 mg/kg, iv and […], po; format: ADME, organism-based, Canis lupus familiaris; details: in vivo, dose 2.5 mg/kg
smiles,measurement,setting,value
O=C(c1cccc(F)c1-c1ncccn1)N1[C@@H]2CC[C@H]1[C@H](Nc1cnc(C(F)(F)F)cn1)C2,pKa,[1],< 2
same,logD,[2],2.18
same,hepatic extraction ratio,[3],< 0.3
same,Ki,[4],0.016 µM
same,Ki,Orexin receptor type 2,0.7 µM
same,fraction unbound,[5],0.2
same,fraction unbound,[6],0.09
same,Cmax,[7],15000 ng/mL
same,bioavailability,[8],48%
same,clearance,[9],21 mL/min/kg
same,clearance,[10],0.9 mL/min/kg
same,Cmax,[11],1370 ng/mL
same,Cmax,[12],2240 ng/mL
same,Cmax,[13],15100 ng/mL
same,concentration at 0.5 h,[14],1190 ng/mL
same,Cmax,[15],537 ng/mL
same,AUC,[16],6870 ng·h/mL
same,clearance,[17],29 mL/min/kg
same,clearance,[18],17 mL/min/kg
same,clearance,[19],4.8 mL/min/kg
